For orientation: inhibition means the percentage by which the read-out fell short of the control. In general, inhibition in vivo refers to how much of the control response was suppressed.

Molecules are shown by their SMILES.

The values that follow come from ChEMBL document CHEMBL4138056, “T- and B-cell immunosuppressive activity of novel α-santonin analogs with humoral and cellular immune response in Balb/c mice” (Medchemcomm, 2017).

Series [1] relates to B-cell line. The experiment in a line: Cytotoxicity against Balb/c mouse B cells assessed as decrease cell survival at 1 uM by MTT assay. It is filed as cell-based. Summed up: (§1)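 Balb/c splenocytes (RBC lysed with tris-ammonium chloride, trypan blue viability) seeded at 1×10^6 cells/mL with Con A or LPS (10 μg/mL each) and test agent at 1, 10 or 100 μM for 48 h at 37 °C, 5% CO2; MTT added for 4 h, formazan dissolved in DMSO, OD 540 nm. Cytotoxicity scored +/−; triplicate, three separate experiments.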
A general note: Tetrazolium assays rely on reduction of a dye to a coloured formazan, in cell work by metabolically active cells.

The subject of series [2] is Murine T-cell line. Briefly: Immunosuppressive activity in Balb/c mouse T cells assessed as inhibition of ConA-induced cell proliferation at 1 uM after 48 hrs by MTT assay relative to control.
In series [3] the test system is Murine T-cell line. The experiment in a line: Cytotoxicity against Balb/c mouse T cells assessed as decrease in cell survival at 1 uM by MTT assay. Format: cell-based. Summed up:
as §1

Series [4] has as its system Mus musculus. The experiment in a line: Inhibition of humoral immune response in Balb/c mouse assessed as decrease in sheep RBC hemagglutination at 25 mg/kg, po qd administered 6 consecutive days measured on day 7 by micro titration method relative to control. Format: functional. The conditions noted are these: 168 h. Summed up: (§2)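 Female Balb/c mice, groups of six, immunized with SRBC and dosed orally; blood taken on day 7 for primary antibody titre, hemagglutination titre determined by modified microtitration; suppression versus control group.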

Series [5] relates to Murine T-cell line. Briefly: Immunosuppressive activity in Balb/c mouse T cells assessed as inhibition of ConA-induced cell proliferation at 100 uM after 48 hrs by MTT assay relative to control.
The subject of series [6] is B-cell line. The experiment in a line: Cytotoxicity against Balb/c mouse B cells assessed as decrease cell survival at 10 uM by MTT assay. It is filed as cell-based. In a few lines:
as §1

For series [7], the system named is B-cell line. Briefly: Immunosuppressive activity in Balb/c mouse B cells assessed as inhibition of LPS-induced cell proliferation at 100 uM after 48 hrs by MTT assay relative to control. Format: functional. In a few lines:
(§3)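 Balb/c spleen single-cell suspension, RBCs lysed with tris-ammonium chloride, viability by trypan blue; 1×10^6 cells/mL stimulated with LPS (10 μg/mL) for B cells, test agent 1, 10 or 100 μM, 48 h at 37 °C, 5% CO2. MTT 4 h, DMSO solubilization, OD 540 nm; % change vs mitogen control; triplicate, three separate experiments.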

Series [8] concerns Murine T-cell line. The experiment in a line: Cytotoxicity against Balb/c mouse T cells assessed as decrease in cell survival at 100 uM by MTT assay. Format: cell-based. Summed up: as §1
Series [9] relates to B-cell line. The experiment in a line: Cytotoxicity against Balb/c mouse B cells assessed as decrease cell survival at 100 uM by MTT assay. Format: cell-based. Summed up:
as §1

The test system of series [10] is Mus musculus. The experiment in a line: Inhibition of delayed-type hypersensitivity reaction in Balb/c mouse assessed as decrease in sheep RBC-induced footpad thickness at 25 mg/kg, po qd administered 6 consecutive days followed by sheep RBC challenge measured after 24 to 48 hrs by spheromicrometer relative to control. It is filed as functional. Summed up: (§4)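 Female Balb/c mice, groups of six, SRBC-immunized; oral dosing starting 2 h after SRBC, then once daily. Six days later baseline left hind footpad thickness read by spheromicrometer, then intradermal footpad challenge with 20 μL of 5×10^9 SRBC/mL; thickness re-measured at 24 and 48 h versus control group.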

The subject of series [11] is Murine T-cell line. The experiment in a line: Immunosuppressive activity in Balb/c mouse T cells assessed as inhibition of ConA-induced cell proliferation at 10 uM after 48 hrs by MTT assay relative to control.
Series [12] has as its system B-cell line. Briefly: Immunosuppressive activity in Balb/c mouse B cells assessed as inhibition of LPS-induced cell proliferation at 10 uM after 48 hrs by MTT assay relative to control. It is filed as functional. Summed up:
as §3

In series [13] the test system is Mus musculus. Briefly: Inhibition of delayed-type hypersensitivity reaction in Balb/c mouse assessed as decrease in sheep RBC-induced footpad thickness at 12.5 mg/kg, po qd administered 6 consecutive days followed by sheep RBC challenge measured after 24 to 48 hrs by spheromicrometer relative to control. It is filed as functional. In a few lines: as §4
For series [14], the system named is Mus musculus. Briefly: Inhibition of humoral immune response in Balb/c mouse assessed as decrease in sheep RBC hemagglutination at 6.25 mg/kg, po qd administered 6 consecutive days measured on day 7 by micro titration method relative to control. It is filed as functional. To be noted: 168 h. Summed up:
as §2

For series [15], the system named is Murine T-cell line. The experiment in a line: Cytotoxicity against Balb/c mouse T cells assessed as decrease in cell survival at 10 uM by MTT assay. It is filed as cell-based. In a few lines:
as §1

In series [16] the test system is B-cell line. The experiment in a line: Immunosuppressive activity in Balb/c mouse B cells assessed as inhibition of LPS-induced cell proliferation at 1 uM after 48 hrs by MTT assay relative to control. Format: functional. In a few lines: as §3

Regarding `Cc1cc(OC(=O)C(C)(C)C)c(C)c2c1CC[C@H]1[C@H](C)C(=O)O[C@@H]21`, the Activity entry in [1], in series [3], in series [6], in series [8], in series [9] and in series [15] was “Non-Toxic” throughout. Further, the inhibition at 1 µM in [2] was found to be 35.1%; in series [16], 48.7%. The inhibition in vivo at 25 mg/kg in [4] is 41%; in [10] it was 35%. Also, the values for the inhibition at 100 µM in series [5] and in [7] were 75% and 80.5%, respectively. Further, the inhibition at 10 µM in [11] was 58.1%; in series [12] it was 66%. Also, the inhibition in vivo at 12.5 mg/kg in series [13] is 30%. In series [14], the inhibition in vivo at 6.25 mg/kg was 28%.
